# Laboratory results: ChEMBL document CHEMBL4033712, “Synthesis and biological evaluation of new C-12(α/β)-(N-) sulfamoyl-phenylamino-14-deoxy-andrographolide derivatives as potent anti-cancer agents” (Bioorg Med Chem Lett, 2017)
# Legend:
# Assay type in all cases: functional
# A498 = assay: Growth inhibition of human A498 cells incubated for 48 hrs by sulforhodamine B assay; conditions: A498, 48 h
# Procedure, shortened: (§1)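 NCI-60 five-dose screen at 0.01, 0.1, 1, 10 and 100 µM, 48 h incubation, sulforhodamine B end point. GI50 (50% decrease in net growth), TGI (total growth inhibition) and LC50 (net 50% loss of initial cells) taken from log concentration versus % growth inhibition curves.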
# OVCAR-4 = assay: Growth inhibition of human OVCAR4 cells incubated for 48 hrs by sulforhodamine B assay; conditions: OVCAR-4, 48 h; procedure, shortened: as §1
# COLO 205 = assay: Growth inhibition of human COLO205 cells incubated for 48 hrs by sulforhodamine B assay; conditions: COLO 205, 48 h; procedure, shortened: as §1
# BT-549 = assay: Growth inhibition of human BT549 cells incubated for 48 hrs by sulforhodamine B assay; conditions: BT-549, 48 h; procedure, shortened: as §1
# SF-268 = assay: Growth inhibition of human SF268 cells incubated for 48 hrs by sulforhodamine B assay; conditions: SF-268, 48 h
# Procedure, shortened: (§2)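 NCI 60 human tumour cell line panel, five-dose study at 0.01, 0.1, 1, 10 and 100 µM, 48 h incubation. Sulforhodamine B protein-binding dye end point. GI50 (50% decrease in net cell growth), TGI (total growth inhibition) and LC50 (net 50% loss of initial cells) read from log concentration versus % growth inhibition curves.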
# 786-0 = assay: Growth inhibition of human 786-0 cells incubated for 48 hrs by sulforhodamine B assay; conditions: 786-0, 48 h; procedure, shortened: as §1
# KM12 = assay: Growth inhibition of human KM12 cells incubated for 48 hrs by sulforhodamine B assay; conditions: KM12, 48 h; procedure, shortened: as §1
# OVCAR-8 = assay: Growth inhibition of human OVCAR8 cells incubated for 48 hrs by sulforhodamine B assay; conditions: OVCAR-8, 48 h; procedure, shortened: as §1
# MDA-MB-231 = assay: Growth inhibition of human MDA-MB-231 cells incubated for 48 hrs by sulforhodamine B assay; conditions: MDA-MB-231, 48 h; procedure, shortened: as §1
# SF-539 = assay: Anticancer activity against human SF539 cells assessed as cell growth at 10 uM after 48 hrs by sulforhodamine B assay relative to control; conditions: SF-539, 48 h, read-out: Activity
# Procedure, shortened: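 Single-dose NCI-60 panel screen: compound added at 10 µM and the culture incubated 48 h. The end point was read by protein staining with sulforhodamine B. The value is percent growth of treated cells relative to untreated control cells, reported as a mean graph across the panel.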
# PC-3 = assay: Growth inhibition of human PC3 cells incubated for 48 hrs by sulforhodamine B assay; conditions: PC-3, 48 h; procedure, shortened: as §1
# TK-10 = assay: Growth inhibition of human TK10 cells incubated for 48 hrs by sulforhodamine B assay; conditions: TK-10, 48 h; procedure, shortened: as §2
# Hs-578T = assay: Growth inhibition of human Hs 578T cells incubated for 48 hrs by sulforhodamine B assay; procedure, shortened: as §1
# RXF 393 = assay: Growth inhibition of human RXF393 cells incubated for 48 hrs by sulforhodamine B assay; conditions: RXF 393, 48 h; procedure, shortened: as §2
# M14 = assay: Growth inhibition of human M14 cells incubated for 48 hrs by sulforhodamine B assay; conditions: M14, 48 h; procedure, shortened: as §1
# EKVX = assay: Growth inhibition of human EKVX cells incubated for 48 hrs by sulforhodamine B assay; procedure, shortened: as §1
# NCI-H23 = assay: Growth inhibition of human NCI-H23 cells incubated for 48 hrs by sulforhodamine B assay; conditions: NCI-H23, 48 h; procedure, shortened: as §1
# NCI-H322M = assay: Growth inhibition of human NCI-H322M cells incubated for 48 hrs by sulforhodamine B assay; procedure, shortened: as §1
# ACHN = assay: Growth inhibition of human ACHN cells incubated for 48 hrs by sulforhodamine B assay; procedure, shortened: as §1
# IGROV-1 = assay: Growth inhibition of human IGROV1 cells incubated for 48 hrs by sulforhodamine B assay; conditions: IGROV-1, 48 h; procedure, shortened: as §1
# SNB-19 = assay: Growth inhibition of human SNB19 cells incubated for 48 hrs by sulforhodamine B assay; conditions: SNB-19, 48 h; procedure, shortened: as §2
# SK-MEL-5 = assay: Growth inhibition of human SK-MEL-5 cells incubated for 48 hrs by sulforhodamine B assay; conditions: SK-MEL-5, 48 h; procedure, shortened: as §2
# SNB-75 = assay: Growth inhibition of human SNB75 cells incubated for 48 hrs by sulforhodamine B assay; conditions: SNB-75, 48 h; procedure, shortened: as §2
# SN12C = assay: Growth inhibition of human SN12C cells incubated for 48 hrs by sulforhodamine B assay; procedure, shortened: as §2
# MDA-MB-468 = assay: Growth inhibition of human MDA-MB-468 cells incubated for 48 hrs by sulforhodamine B assay; conditions: MDA-MB-468, 48 h; procedure, shortened: as §1
# HCT-15 = assay: Growth inhibition of human HCT15 cells incubated for 48 hrs by sulforhodamine B assay; conditions: HCT-15, 48 h; procedure, shortened: as §1
# HT-29 = assay: Growth inhibition of human HT-29 cells incubated for 48 hrs by sulforhodamine B assay; conditions: HT-29, 48 h; procedure, shortened: as §1
# [1] = read-out: LC50 (the source's name)
compound,measurement,setting,value
C=C1CC[C@@H]2[C@](C)(COC(C)=O)[C@H](OC(C)=O)CC[C@@]2(C)[C@H]1CC(Nc1ccc(S(=O)(=O)Nc2cc(C)on2)cc1)C1=CCOC1=O (some centres undefined),GI50,A498,7.69 µM
same,LC50 (concentration giving net 50% loss of initial cells),A498,45 µM
same,TGI,A498,20.3 µM
same,GI50,OVCAR-4,2.91 µM
same,LC50,OVCAR-4,35.1 µM
same,TGI,OVCAR-4,10.5 µM
same,GI50,COLO 205,1.97 µM
same,TGI,COLO 205,4.34 µM
same,CC50,COLO 205; [1],9.55 µM
same,GI50,BT-549,1.79 µM
same,TGI,BT-549,3.47 µM
same,CC50,BT-549; [1],6.73 µM
same,GI50,SF-268,2.35 µM
same,TGI,SF-268,6.11 µM
same,CC50,SF-268; [1],32.9 µM
same,GI50,786-0,1.96 µM
same,LC50 (concentration giving net 50% loss of initial cells),786-0,6.82 µM
same,TGI,786-0,3.66 µM
same,GI50,KM12,1.83 µM
same,TGI,KM12,3.69 µM
same,CC50,KM12; [1],7.42 µM
same,GI50,OVCAR-8,1.88 µM
same,TGI,OVCAR-8,4.3 µM
same,CC50,OVCAR-8; [1],9.83 µM
same,GI50,MDA-MB-231,2.22 µM
same,LC50 (concentration giving net 50% loss of initial cells),MDA-MB-231,17.1 µM
same,TGI,MDA-MB-231,5.11 µM
same,growth at 10 µM,SF-539,6.3%
same,GI50,PC-3,1.98 µM
same,TGI,PC-3,4.31 µM
same,CC50,PC-3; [1],9.4 µM
same,GI50,TK-10,3.04 µM
same,TGI,TK-10,7.11 µM
same,CC50,TK-10; [1],23.8 µM
same,GI50,Hs-578T,3.92 µM
same,LC50,Hs-578T,> 100 µM
same,TGI,Hs-578T,26.7 µM
same,GI50,RXF 393,2.05 µM
same,TGI,RXF 393,3.84 µM
same,CC50,RXF 393; [1],7.22 µM
same,GI50,M14,1.69 µM
same,TGI,M14,4.17 µM
same,CC50,M14; [1],10.8 µM
same,GI50,EKVX,11 µM
same,TGI,EKVX,25.9 µM
same,CC50,EKVX; [1],60.8 µM
same,GI50,NCI-H23,2.31 µM
same,TGI,NCI-H23,5.9 µM
same,CC50,NCI-H23; [1],31.4 µM
same,GI50,NCI-H322M,4.68 µM
same,TGI,NCI-H322M,16.1 µM
same,CC50,NCI-H322M; [1],44.6 µM
same,GI50,ACHN,1.71 µM
same,TGI,ACHN,3.48 µM
same,CC50,ACHN; [1],7.05 µM
same,GI50,IGROV-1,2.36 µM
same,TGI,IGROV-1,6.51 µM
same,CC50,IGROV-1; [1],76.2 µM
same,GI50,SNB-19,3.12 µM
same,TGI,SNB-19,12.2 µM
same,CC50,SNB-19; [1],46.4 µM
same,GI50,SK-MEL-5,2.11 µM
same,TGI,SK-MEL-5,4.65 µM
same,CC50,SK-MEL-5; [1],11.7 µM
same,GI50,SNB-75,2.03 µM
same,TGI,SNB-75,11.5 µM
same,CC50,SNB-75; [1],33.9 µM
same,GI50,SN12C,1.73 µM
same,TGI,SN12C,4.52 µM
same,CC50,SN12C; [1],20.7 µM
same,GI50,MDA-MB-468,1.49 µM
same,TGI,MDA-MB-468,3.29 µM
same,CC50,MDA-MB-468; [1],7.27 µM
same,GI50,HCT-15,1.5 µM
same,TGI,HCT-15,3.83 µM
same,CC50,HCT-15; [1],9.74 µM
same,GI50,HT-29,1.58 µM
same,TGI,HT-29,3.09 µM
same,CC50,HT-29; [1],6.04 µM
